# Measured values gathered from unrelated publications.
# Compare with care: the assays were run in different laboratories.
Structure (SMILES),organism,assay,test system,setting,endpoint,value
OC(Cn1cncn1)(Cn1cncn1)c1ccc(F)cc1F,Candida albicans,"microbial growth, broth dilution",SP3876,48 h,MIC,16 µM
Cc1c2c(nn1C)CSCc1cc(n(C)n1)CSc1cc(c3ccccc3c1)OCCCc1c(C(=O)O)n(C)c3c-2c(Cl)ccc13,Enterococcus faecium,"microbial growth, broth dilution",,clinical isolate,MIC90,25 µM
CC(=O)N1CCN(c2ccc(OCC3COC(Cn4ccnc4)(c4ccc(Cl)cc4Cl)O3)cc2)CC1 (stereo not drawn),Candida albicans,"microbial growth, broth dilution",SP3903,48 h,MIC,2 µM
C/C(=N\CCNCCNCC/N=C(\C)c1c(O)c2ccccc2oc1=O)c1c(O)c2ccccc2oc1=O,Penicillium verrucosum,"microbial growth, broth dilution",,48 h,MIC,31.2 mg/L
c1coc(Nc2ncnc3ccc(-c4cncc(N5CCOCC5)n4)cc23)n1,Trypanosoma brucei,"parasite growth, SYBR Green",,48 h,GI50,25 µM
O=c1[nH]c(CCl)nc2scc(-c3ccc(F)cc3)c12,Trypanosoma brucei,"parasite growth, ATP luminescence",,24 h,EC50,1.3 µM
COc1c(N2C[C@@H]3CCCN[C@@H]3C2)c(F)cc2c(=O)c(C(=O)O)cn(C3CC3)c12,Enterococcus faecium,microbial growth,,clinical isolate,MIC90,64 mg/L
C/C(=N\C1CCCCC1/N=C(\C)c1c(O)c2ccccc2oc1=O)c1c(O)c2ccccc2oc1=O (stereo not drawn),Penicillium verrucosum,"microbial growth, broth dilution",,48 h,MIC,62.5 mg/L
c1cc(-c2ccc3ncnc(Nc4ncco4)c3c2)nc(N2CCOCC2)c1,Trypanosoma brucei,"parasite growth, SYBR Green",GAMBIENSE,,GI50,2.4 µM
O=c1[nH]c(CCl)nc2scc(-c3cccc(F)c3)c12,Trypanosoma brucei,"parasite growth, ATP luminescence",,48 h,EC50,1.1 µM
C/C(=N\N=C(/C)c1c(O)c2ccccc2oc1=O)c1c(O)c2ccccc2oc1=O,Penicillium verrucosum,"microbial growth, broth dilution",,48 h,MIC,62.5 mg/L
O=c1[nH]c(CCl)nc2scc(-c3ccccc3)c12,Trypanosoma brucei,"parasite growth, ATP luminescence",,48 h,EC50,1.4 µM
CCOC(=O)c1cnc2c([N+](=O)[O-])cc(C(F)(F)F)cc2c1NCCCn1ccnc1,Trypanosoma brucei,"parasite growth, resazurin",,72 h,EC50,8 µM
CC1(C)S[C@@H]2[C@H](NC(=O)[C@H](N)c3ccccc3)C(=O)N2[C@H]1C(=O)O,Enterococcus faecium,"microbial growth, broth dilution",ATCC19434,12 h,MIC,0.5 mg/L
CCOC(=O)c1cnc2c([N+](=O)[O-])cc(C(F)(F)F)cc2c1NC1CC1,Trypanosoma brucei,"parasite growth, resazurin",,72 h,EC50,> 10 µM
c1cc(-c2ccc3ncnc(Nc4ncco4)c3c2)nc(N2C[C@H]3C[C@@H]2CO3)n1,Trypanosoma brucei,"parasite growth, SYBR Green",,48 h,GI50,4.7 µM
C=C[C@]1(C)C[C@@H](OC(=O)CS[C@@H]2C[C@H]3CC[C@@H](C2)N3C)[C@]2(C)[C@H](C)CC[C@]3(CCC(=O)[C@H]32)[C@@H](C)[C@@H]1O,Enterococcus faecium,microbial growth,,clinical isolate,MIC90,128 mg/L
O=[N+]([O-])c1ccc(Nc2ncnc3ccc(-c4cccc(N5CCOCC5)c4)cc23)cc1C(F)(F)F,Trypanosoma brucei,"parasite growth, SYBR Green",,48 h,GI50,0.0084 µM
C/C(=N\C(=S)/N=C(\C)c1c(O)c2ccccc2oc1=O)c1c(O)c2ccccc2oc1=O,Penicillium verrucosum,"microbial growth, broth dilution",,48 h,MIC,1.95 mg/L
CN1CCN(c2cccc(-c3ccc4ncnc(Nc5ncco5)c4c3)c2)CC1,Trypanosoma brucei,"parasite growth, SYBR Green",,48 h,GI50,1.7 µM
CC1(C)S[C@@H]2[C@H](NC(=O)[C@H](N)c3ccccc3)C(=O)N2[C@H]1C(=O)O,Enterococcus faecium,microbial growth,,clinical isolate,MIC90,> 128 mg/L
FC(F)(F)c1cc(Nc2ncnc3ccc(-c4cccc(N5CCOCC5)c4)cc23)ccc1Cl,Trypanosoma brucei,"parasite growth, SYBR Green",GAMBIENSE,,GI50,0.25 µM
O=c1[nH]c(CCl)nc2scc(-c3ccccc3F)c12,Trypanosoma brucei,"parasite growth, ATP luminescence",,24 h,EC50,1 µM
Cn1cc(Nc2ncnc3ccc(-c4cccc(N5CCOCC5)c4)cc23)cn1,Trypanosoma brucei,"parasite growth, SYBR Green",,48 h,GI50,0.25 µM
C/C(=N\CCNCC/N=C(\C)c1c(O)c2ccccc2oc1=O)c1c(O)c2ccccc2oc1=O,Penicillium verrucosum,"microbial growth, broth dilution",,48 h,MIC,125 mg/L
CN1CCC(Nc2ncnc3ccc(-c4cccc(N5CCOCC5)c4)cc23)CC1,Trypanosoma brucei,"parasite growth, SYBR Green",,48 h,GI50,4.7 µM
C[C@@H]1[C@H](O)[C@@H](C)/C=C/C=C/C=C/C=C/C=C/C=C/C=C/[C@H](O[C@@H]2O[C@H](C)[C@@H](O)[C@H](N)[C@@H]2O)C[C@@H]2O[C@](O)(C[C@@H](O)C[C@@H](O)[C@H](O)CC[C@@H](O)C[C@@H](O)CC(=O)O[C@H]1C)C[C@H](O)[C@H]2C(=O)O,Candida albicans,"microbial growth, broth dilution",SP3902,48 h,MIC,< 0.25 µM
